Data published in ChEMBL document CHEMBL1125703, “Synthesis, hydrolysis rates, supercomputer modeling, and antibacterial activity of bicyclic tetrahydropyridazinones” (J Med Chem, 1991).

Legend:
Type in all cases: ADME
Conditions in all cases: buffer
[1] = Compound was evaluated for its hydrolysis at pH 9 half life period (T1/2)
Procedure, shortened: (§1)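 Alkaline hydrolysis, i.e. chemical reactivity of the lactam ring with hydroxide ion, followed by pH stat at the pH named in the line. Ionic strength (μ) was 0.5 and the temperature 35 °C. Pseudo-first-order rate constants and half-lives were obtained under these conditions. Some entries are single determinations.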

[2] = Compound was evaluated for its hydrolysis at pH 10 expressed as pseudo first order rate constant (K) (micro = 0.5); procedure, shortened: as §1
[3] = Compound was evaluated for its hydrolysis at pH 9 expressed as pseudo first order rate constant (K) (micro = 0.5); procedure, shortened: as §1
[4] = Compound was evaluated for its hydrolysis at pH 10 half-life period (T1/2); procedure, shortened: as §1
[5] = Compound was evaluated for its hydrolysis at pH 9 for half life period (T1/2); procedure, shortened: as §1

| SMILES | half-life [1] | k [2] | k [3] | half-life [4] | half-life [5] |
| --- | --- | --- | --- | --- | --- |
| CO/N=C(/C(=O)NC1CCN2CC(C(=O)[O-])=C(C(=O)[O-])N2C1=O)c1csc(N)n1.[Na+].[Na+] (stereo not given) | 2880 min | 0.146 h⁻¹ | 0.0144 h⁻¹ | 285 min |  |
| CO/N=C(/C(=O)NC1CCN2CC(C#N)=C(C(=O)O)N2C1=O)c1csc(N)n1 (stereo not given) | 24 min |  | 1.75 h⁻¹ |  |  |
| CO/N=C(\C(=O)NC1CN2CC(C(C)=O)=C(C(=O)O)N2C1=O)c1csc(N)n1 (stereo not given) | 57.6 min |  | 0.724 h⁻¹ |  |  |
| CO/N=C(/C(=O)NC1CCN2CC(C(C)=O)=C(C(=O)O)N2C1=O)c1csc(N)n1 (stereo not given) |  |  | 3.16 h⁻¹ |  | 13.2 min |
| CO/N=C(/C(=O)NC1CN2CC(C#N)=C(C(=O)O)N2C1=O)c1csc(N)n1 (stereo not given) | 24 min |  | 1.73 h⁻¹ |  |  |
| CO/N=C(/C(=O)NC1CN2CC(C(=O)O)=C(C(=O)O)N2C1=O)c1csc(N)n1 (stereo not given) |  | 0.324 h⁻¹ |  | 128 min |  |
| CC1(C)S[C@@H]2[C@H](NC(=O)COc3ccccc3)C(=O)N2[C@H]1C(=O)O [PENICILLIN V] |  | 0.248 h⁻¹ |  |  |  |
